The full list was thinned out, with hits kept by preference.
T cell modulator: T cell immune modulation candidate | 2C CD8+ T cell-vesicle binding, flow cytometry; stronger effect = lower value | response (vesicle binding), % at 7 µM | 0.068% of 330,000 active;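 active means response, share of CD8 T cells binding vesicles, and their 90th percentile fluorescence all below set limits, cut at about 80% in these data, passing the limit was not always enough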;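 further: values below 100% mean blocked vesicle binding to the CD8+ T cells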
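Also added: QL9-peptide-loaded Drosophila micro-vesicles bearing Ld, ICAM-1 and B7-1; Test system: purified 2C TCR transgenic mouse naive CD8+ T cells; Measured by: cytometric PE anti-B7-1 and Alexa647 anti-CD8 signals after 1% paraformaldehyde fixation; Timing: binding step 1.5 h, 37 °C, antibody labelling 20 min, ice.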
Glyco luc inh: N-linked glycosylation inhibition. reporter increase, % at 12.5 µM. AID 588692. 0.23% of 360,000 active. D54 ERlucT glycosylation luciferase reporter, 24 h; percent of 100 nM tunicamycin response;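 active means mean luciferase reporter signal, scaled so untreated is 0 and the glycosylation-blocking control 100, at or above a set limit in every replicate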;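 further: luciferase carries N-glycosylation sites so blocking glycosylation raises the light; 0% = median of neutral control wells and 100% = median of 100 nM tunicamycin wells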
ALR H2O2 inh: human ALR oxidase inhibition via reduced H2O2; P55789; purified ALR, DTT oxidation, H2O2 HRP-luminol luminescence; inhibition, % (concentration not given with the values); 3.8% of 290,000 active; AID 485317;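 active means mean replicate inhibition above about 79%, with every replicate also reaching it, limit read from the data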
Target sequence (P55789 whole entry, looked up): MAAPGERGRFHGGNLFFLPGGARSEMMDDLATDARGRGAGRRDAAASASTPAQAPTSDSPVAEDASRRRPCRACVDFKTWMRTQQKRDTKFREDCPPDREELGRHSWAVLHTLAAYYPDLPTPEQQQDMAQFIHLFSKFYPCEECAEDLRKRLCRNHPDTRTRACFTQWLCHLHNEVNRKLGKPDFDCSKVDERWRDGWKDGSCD
An asterisk follows results filed as active; i = inactive; / = no result given.

SMILES | T cell modulator | Glyco luc inh | ALR H2O2 inh
O=c1[nH]n2c(=O)c3c([nH]c2c1N=Nc1cccc(C(F)(F)F)c1)CCCC3 | 641.5 | 5.0 | 96.6*
CCCNC(=O)c1[nH]c(C)c(C(C)=O)c1C | 48.5 | 2.6 | -12.0
O=C(CSc1nnc(SCc2ccccc2)s1)N/N=C/C=C/c1ccccc1[N+](=O)[O-] | 232.0 | -1.7 | -10.7
Cn1c(=O)n(C)c2cc(NS(=O)(=O)c3ccc(C(C)(C)C)cc3)ccc21 | 133.3 | 24.6 | -5.7
CCc1nn2c(=O)cc(CSCC(=O)Nc3ccccc3F)nc2s1 | i | 3.4 | 99.2*
CCOc1ccc(N(CC(=O)NN=C2CCCC2)S(C)(=O)=O)cc1 | 401.2 | 1.5 | 7.6
CCOC(=O)c1c(C)n(C)c2cc(Br)c(O)c(O)c12 | 203.5 | -0.5 | 7.3
O=C(CC1CCCC1)N1CCN(S(=O)(=O)c2c(F)cccc2F)CC1 | / | 0.6 | /
CCCn1c(N)c(N(CCOC)C(=O)COC(=O)COc2c(C)cc(C)cc2C)c(=O)[nH]c1=O | / | 0.9 | /
CCCCCCC(=O)N(O)C1CC(=O)N(c2ccc(Cl)cc2)C1=O (stereo not given) | 339.0 | 60.5* | 1.5
C=CCN=C1N[C@@H](c2ccccc2)C(C(=O)OC)=C(C)N1CC | 489.8 | -0.5 | -3.3
O=C(Cc1cccs1)NCCS(=O)(=O)N1CCN(c2ccccc2)CC1 | / | -0.1 | /
CCCCn1c(N)c(N(CCC(C)C)C(=O)CCCc2nc3ccccc3s2)c(=O)[nH]c1=O | 343.2 | -1.9 | -2.8
O=C1NN(c2ccc(Cl)c(Cl)c2)C(=O)/C1=C/c1ccc(-c2ccccc2C(=O)O)o1 | 182.0 | 1.9 | 99.0*
O=C(CCOc1cccc(Br)c1)NNC(=O)COc1ccc(F)cc1 | / | -1.0 | /
COCCn1c(SCc2cnc(-c3ccccc3)s2)nnc1-c1ccncc1 | 571.1 | 4.4 | 98.6*
Cc1ccc(S(=O)(=O)N2CCCOC2CNC(=O)C(=O)NCc2ccc3c(c2)OCO3)cc1 (stereo not given) | 567.5 | -0.7 | 1.4
Nc1nonc1-n1nnc(C(=O)N/N=C/c2ccccc2)c1CN1CCc2ccccc21 | 269.2 | 5.7 | /
Oc1ccc(N=Nc2ccccc2)cc1 | 326.1 | 0.1 | 98.8*
CC(=O)NC1=NN(C(C)=O)C2(S1)C(=O)N(CC(C)C)c1ccc(C)cc12 (stereo not given) | 751.1 | 3.6 | -9.9
O=C(Nc1cc(C(F)(F)F)ccc1-n1cncn1)c1ccc([N+](=O)[O-])o1 | 344.6 | 18.1 | -28.5
C/C(=N/NC(=O)c1sc(NS(=O)(=O)c2ccc(C)cc2)nc1C)c1sc(N)nc1C | 120.0 | 3.4 | 98.7*
O=C(O)CCc1ccc(-c2ccc(F)cc2)n1NC(=O)c1ccco1 | 546.2 | 1.6 | 12.1
CCC(C(=O)NCc1ccccc1OC)c1ccccc1 (stereo not given) | 357.0 | -1.9 | 4.9
COCc1cc(=O)n2[nH]cc(-c3ccsc3)c2n1 | 180.4 | -0.1 | 99.0*
SMILES | T cell modulator | Glyco luc inh | ALR H2O2 inh
COc1ccc2c(c1)OC[C@H]1[C@H]2N2C(=O)c3ccccc3NC(=O)[C@@]2(C)[C@H]1c1ccccc1 | i | 4.8 | 3.6
CC(=O)Nc1ccc(SCC(=O)Nc2oc(C)c3c(C)n[nH]c(=O)c23)cc1 | 634.1 | 0.5 | 98.7*
COc1ccc(CCN(Cc2cccs2)S(=O)(=O)c2ccc(C(=O)O)cc2)cc1OC | 360.4 | 0.6 | 93.8*
Cc1cccc(CSc2ccc(-c3ccco3)nn2)c1 | 110.3 | 0.4 | 98.3*
CCCN(CCC)C(=O)c1cc2c(=O)n3cccc(C)c3nc2s1 | 173.3 | -1.9 | 38.4
CCOC(=O)C1(C)CCN1C(=O)c1ccc(F)c(Cl)c1 (stereo not given) | / | 0.9 | /
CC(C)(C)OC(=O)C[C@H]1C/C=C\C[C@H](CC(=O)NCCO)C(=O)NCCOC1=O | 312.3 | 0.6 | 0.1
Cc1ccc(NC2c3ccccc3C(=O)N2CCN2CCOCC2)cc1 (stereo not given) | 611.6 | -1.2 | 97.9*
Cc1ccc(-n2c(N)c(C(=O)N3CCCCC3)sc2=S)cc1 | 122.4 | -3.3 | 7.5
Cc1cccc(C)c1OCC(O)CN (stereo not given) | 166.7 | 1.4 | -4.2
COc1cc(C=C(c2nc3ccccc3s2)c2nc3ccccc3s2)cc(OC)c1O | 162.3 | 4.3 | /
O=C(CCN1CCOCC1)NC1CCCN(Cc2ccccc2F)C1 (stereo not given) | 265.8 | 0.1 | 1.2
Cc1nc(SCC(=O)Nc2c(C)n(C)n(-c3ccccc3)c2=O)c(C#N)c(C)c1C | 353.5 | 0.9 | /
Oc1cccc(-c2nnc(-c3cccc(O)c3)nn2)c1 | / | -16.0 | /
Cc1ccn2cc(-c3ccc(NS(=O)(=O)c4ccccc4)cc3)nc2c1 | 303.2 | 0.9 | /
Clc1ccc(-c2ccccc2)nn1 | 513.1 | 0.7 | 6.1
O=C(CSc1nc2ccccc2o1)Nc1nc2c(s1)CCCC2 | / | -16.7 | /

Screening data as filed in PubChem.
